Experimental findings from ChEMBL document CHEMBL2177065, “14-Alkoxy- and 14-acyloxypyridomorphinans: μ agonist/δ antagonist opioid analgesics with diminished tolerance and dependence side effects” (J Med Chem, 2012) are described below.

Molecules are shown by their SMILES. Active and inactive are the calls of the source.

In assay [1] the test system is Mus musculus. Nature of the assay: Antinociceptive activity in icv dosed ICR mouse assessed as warm-water tail-withdrawal latency administered bid for 3 days. In kind it is functional.
Assay [2] deals with Mus musculus. Nature of the assay: Antinociceptive activity in ICR mouse assessed as warm-water tail-withdrawal latency at 0.1 to 100 nmol, icv bid for 3 days relative to naive control. In kind it is functional.
Assay [3] deals with Mus musculus. Kind of assay: Antinociceptive activity in ICR mouse assessed as warm-water tail-withdrawal latency at 10 nmol, icv by tail flick assay. In kind it is functional. The method, boiled down: (§1)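 Male ICR mice dosed i.c.v. in 5 µL (test compounds in 100% DMSO, morphine in water) under light ether anaesthesia. Tail withdrawal from 55 °C water, 10 s cutoff, tested 10–180 min post-injection. %MPE computed against pre-drug baseline. A50 with 95% confidence limits by linear regression at time of peak effect.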
For orientation: In hot-plate and tail-flick tests a longer latency is read as antinociception.

The subject of assay [4] is Mus musculus. Kind of assay: Antinociceptive activity in icv dosed ICR mouse assessed as warm-water tail-withdrawal latency by tail flick assay. In kind it is functional. The method, boiled down: as §1
Assay [5] concerns CHO. Nature of the assay: Activity at human MOR/mouse DOR expressed in CHO cells assessed as increase in forskolin-stimulated cAMP accumulation at 1 uM after drug exposure for 20 hrs followed by washout in the presence of naloxone. In kind it is functional, cell-based. The method, boiled down:
(§2)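 MOR/DOR co-expressing CHO cells (mouse N-cMyc DOR + human MOR) exposed 20 h to drug, then washed three times with serum-free medium and preincubated 20 min at 37 °C with IBMX 500 µM. Then 10 min at 37 °C with forskolin 100 µM/IBMX 500 µM, with or without 10 µM naloxone. Read-out was cAMP by [3H]cAMP–protein kinase binding against a standard curve. Mean of n=3.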

Assay [6] has as its system CHO. Nature of the assay: Activity at human MOR/mouse DOR expressed in CHO cells assessed as increase in forskolin-stimulated cAMP accumulation at 1 uM after drug exposure for 20 hrs followed by washout. In kind it is functional, cell-based. The method, boiled down:
as §2

For assay [7], the target named is T1, Kappa-type opioid receptor (Homo sapiens, UniProt P41145). Kind of assay: Binding affinity to kappa opioid receptor by radioligand binding assay.
In assay [8] the target is T2, Mu-type opioid receptor (Homo sapiens, UniProt P35372). Kind of assay: Binding affinity to mu opioid receptor by radioligand binding assay.
In assay [9] the target is T3, Delta-type opioid receptor (Homo sapiens, UniProt P41143). Nature of the assay: Binding affinity to delta opioid receptor by radioligand binding assay. The method, boiled down:
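Membranes from CHO cells stably expressing human DOR; [³H]DADLE at ~2 nM, displaced by 10 drug concentrations. Incubated 2 h at 25 °C in 50 mM Tris-HCl pH 7.4 with protease inhibitors, ~30 µg protein; triplicates; filtration and scintillation counting. Nonspecific binding defined with 20 µM levallorphan. Three experiments pooled and fitted for IC50.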

Assay [10] relates to CHO. Nature of the assay: Activity at human MOR/mouse DOR expressed in CHO cells assessed as increase in forskolin-stimulated cAMP accumulation at 30 nM after drug exposure for 20 hrs followed by washout in the presence of naloxone. In kind it is functional, cell-based. The method, boiled down:
as §2
For orientation: Cyclic AMP is a second messenger, typically raised through Gs and lowered through Gi signalling.

The target in assay [11] is T1, Kappa-type opioid receptor. Nature of the assay: Agonist activity at human kappa opioid receptor expressed in CHO cells assessed as [35S]GTPgammaS binding at 10 uM by scintillation counting analysis. In kind it is functional, cell-based. The method, boiled down: (§3)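 Human KOR or MOR in CHO cell membranes (50 µg protein), 3 h at 25 °C, pH 7.4 Tris buffer with 100 mM NaCl, 10 mM MgCl2, 1 mM EDTA, 1 mM DTT, 0.1% BSA, GDP 40 µM and [35S]GTP-γ-S 50 pM. Stimulation = (S−B)/B×100, with Emax relative to U69,593 (KOR) or DAMGO (MOR). Curves were ten points, ≥3 experiments pooled. Antagonist Ke was taken from the shift in standard agonist EC50.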
On the technique in general: GTPγS resists hydrolysis and so accumulates on activated G proteins.

Assay [12] relates to Mus musculus. Kind of assay: Antinociceptive activity in icv dosed ICR mouse assessed as warm-water tail-withdrawal latency by tail flick assay in presence of naloxone. In kind it is functional, organism-based.
Assay [13] relates to Mus musculus. Nature of the assay: Antinociceptive activity in ICR mouse assessed as warm-water tail-withdrawal latency at 1 nmol, icv by tail flick assay. In kind it is functional. The method, boiled down: as §1
In assay [14] the test system is CHO. Kind of assay: Activity at human MOR/mouse DOR expressed in CHO cells assessed as increase in forskolin-stimulated cAMP accumulation at 30 nM after drug exposure for 20 hrs followed by washout. In kind it is functional, cell-based. The method, boiled down:
as §2

The nature of assay [15]: Activity at human MOR/mouse DOR expressed in CHO cells assessed as inhibition of DAMGO-mediated forskolin-stimulated cAMP accumulation at 30 nM after 20 hrs by scintillation counting analysis. In kind it is functional. The method, boiled down: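 CHO cells stably co-expressing human MOR and cMyc-tagged mouse DOR were pretreated 20 h with 30 nM drug or medium, then washed. They were preincubated 20 min with 500 µM IBMX, then given 15 min with IBMX, 100 µM forskolin and graded DAMGO at 37 °C. cAMP was measured by [3H]cAMP–protein kinase binding against a standard curve.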

Assay [16] concerns Delta-type opioid receptor. Kind of assay: Agonist activity at delta opioid receptor expressed in rat/mouse NG108-15 cells assessed as [35S]GTPgammaS binding at 10 uM by scintillation counting analysis. In kind it is functional, cell-based. The method, boiled down: (§4)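 NG108-15 cell membranes (50 µg protein), 3 h at 25 °C, pH 7.4 Tris buffer with 100 mM NaCl, 10 mM MgCl2, 1 mM EDTA, 1 mM DTT, 0.1% BSA, GDP 40 µM and [35S]GTP-γ-S 50 pM. Nonspecific binding with 40 µM GTP-γ-S; filtration and scintillation counting. Stimulation = (S−B)/B×100, with Emax relative to DADLE. Curves were ten points, ≥3 experiments pooled. Ke was taken from the shift in standard agonist EC50.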

Assay [17] deals with T2, Mu-type opioid receptor. Nature of the assay: Agonist activity at human mu opioid receptor expressed in CHO cells assessed as [35S]GTPgammaS binding by scintillation counting analysis relative to DAMGO. In kind it is functional, cell-based. The method, boiled down: as §3
In assay [18] the test system is Delta-type opioid receptor. Nature of the assay: Antagonist activity at delta opioid receptor expressed in rat/mouse NG108-15 cells assessed as [35S]GTPgammaS binding by scintillation counting analysis. In kind it is functional, cell-based. The method, boiled down:
as §4

Assay [19] is described as follows: Activity at human MOR/mouse DOR expressed in CHO cells assessed as inhibition of DAMGO-mediated forskolin-stimulated cAMP accumulation after 20 hrs by scintillation counting analysis relative to morphine. In kind it is functional. The method, boiled down: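 CHO cells stably co-expressing human MOR and N-cMyc-tagged mouse DOR, treated 20 h with drug (morphine 1 µM; test compounds 30 nM) or medium. Cells washed, 20 min in serum-free medium with 500 µM IBMX at 37 °C, then 15 min with IBMX plus 100 µM forskolin and graded DAMGO. Acid-extracted cAMP measured by [³H]cAMP protein-kinase binding competition. DAMGO EC₅₀ expressed as fold over control cells; n=3.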

The target in assay [20] is T2, Mu-type opioid receptor. Kind of assay: Agonist activity at human mu opioid receptor expressed in CHO cells assessed as [35S]GTPgammaS binding by scintillation counting analysis. In kind it is functional, cell-based. The method, boiled down: as §3
Assay [21] in a line: Agonist activity at delta opioid receptor expressed in rat/mouse NG108-15 cells assessed as [35S]GTPgammaS binding by scintillation counting analysis relative to DADLE. In kind it is functional, cell-based. The method, boiled down: as §4
Assay [22] is filed under the species Homo sapiens. Nature of the assay: Selectivity ratio of Ki for human kappa opioid receptor to Ki for human delta opioid receptor.
The species named for assay [23] is Homo sapiens. Nature of the assay: Selectivity ratio of Ki for human mu opioid receptor to Ki for human delta opioid receptor.
The target of assay [24] is T1, Kappa-type opioid receptor. Kind of assay: Displacement of [3H]U69,593 from human kappa opioid receptor expressed in CHO cells by scintillation counting analysis. In kind it is cell-based.
Assay [25] has as its target T2, Mu-type opioid receptor. Nature of the assay: Displacement of [3H]DAMGO from human mu opioid receptor expressed in CHO cells by scintillation counting analysis. In kind it is cell-based.
Assay [26] addresses T3, Delta-type opioid receptor. Nature of the assay: Displacement of [3H]DADLE from human delta opioid receptor expressed in CHO cells by scintillation counting analysis. In kind it is cell-based.
A short description of the next assay: cells. As to conditions: CHO, 20 h.

T2 sequence (P35372 whole entry): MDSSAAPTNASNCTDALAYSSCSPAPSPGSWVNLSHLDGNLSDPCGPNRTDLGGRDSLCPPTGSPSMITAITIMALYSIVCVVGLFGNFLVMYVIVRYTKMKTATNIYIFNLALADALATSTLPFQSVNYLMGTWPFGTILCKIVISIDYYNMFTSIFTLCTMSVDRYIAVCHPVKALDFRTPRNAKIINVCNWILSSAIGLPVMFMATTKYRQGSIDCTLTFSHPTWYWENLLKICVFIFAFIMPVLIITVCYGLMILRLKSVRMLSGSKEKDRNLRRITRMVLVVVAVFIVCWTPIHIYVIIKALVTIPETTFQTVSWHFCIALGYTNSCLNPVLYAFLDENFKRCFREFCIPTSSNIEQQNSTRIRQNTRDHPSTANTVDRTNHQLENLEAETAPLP
T3 sequence (P41143 whole entry): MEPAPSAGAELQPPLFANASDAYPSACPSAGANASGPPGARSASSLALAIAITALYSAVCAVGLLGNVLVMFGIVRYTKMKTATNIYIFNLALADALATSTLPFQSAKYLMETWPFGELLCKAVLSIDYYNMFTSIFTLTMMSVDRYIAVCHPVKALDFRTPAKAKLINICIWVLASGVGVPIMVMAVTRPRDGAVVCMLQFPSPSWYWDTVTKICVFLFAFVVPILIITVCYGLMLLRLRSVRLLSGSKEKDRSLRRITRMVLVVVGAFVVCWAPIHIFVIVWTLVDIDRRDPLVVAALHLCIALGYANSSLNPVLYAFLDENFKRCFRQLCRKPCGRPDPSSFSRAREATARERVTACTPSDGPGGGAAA
T1 sequence (P41145 whole entry): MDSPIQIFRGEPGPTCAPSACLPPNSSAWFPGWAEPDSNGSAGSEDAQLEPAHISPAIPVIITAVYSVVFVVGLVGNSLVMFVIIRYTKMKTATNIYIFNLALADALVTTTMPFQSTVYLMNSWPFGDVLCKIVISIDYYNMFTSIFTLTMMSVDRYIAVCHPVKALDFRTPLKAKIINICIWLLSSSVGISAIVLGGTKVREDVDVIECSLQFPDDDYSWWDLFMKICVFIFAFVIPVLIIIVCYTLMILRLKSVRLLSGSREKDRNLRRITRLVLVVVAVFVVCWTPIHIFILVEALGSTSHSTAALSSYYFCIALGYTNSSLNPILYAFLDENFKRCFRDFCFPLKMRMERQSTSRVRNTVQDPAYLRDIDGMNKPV

Take `CN1CC[C@]23c4c5ccc(O)c4O[C@H]2[C@@H](O)C=C[C@H]3[C@H]1C5` [MORPHINE]: the A50 in the assay with Mus musculus [1] amounted to 19.04 nmol; with Mus musculus [4] it was 0.43 nmol. Further, in the assay on Mus musculus [2], the “fold change (FC)” value was 44. Further, the “%max” value with Mus musculus [3] is recorded as 100%. For the same molecule, the result in the assay with CHO [5] and with CHO [6] was Active.
With `Oc1ccc2c3c1O[C@H]1c4ncc(-c5ccc(Cl)cc5)cc4C[C@@]4(O)[C@@H](C2)N(CC2CC2)CC[C@]314`, the Ki in [7] was determined as 20 nM; at Mu-type opioid receptor [8] it was 51 nM; in [9] it was 2.2 nM.
Take `Oc1ccc2c3c1O[C@H]1c4ncc(-c5ccc(Cl)cc5)cc4C[C@@]4(OCCCc5ccccc5)[C@@H](C2)N(CC2CC2)CC[C@]314`: the A50 in the assay on Mus musculus [1] is given as 2.78 nmol; in the assay on Mus musculus [4] it was 0.35 nmol. The result (with CHO [10]; in [11]; in the assay with Mus musculus [12]; with CHO [14]; in assay [16]) was inactive. Further, in the assay on Mus musculus [13], the “%max” value was 75%. Further, the Activity result in the assay with Mus musculus [4] was “Dose-dependent effect”. For the same molecule, the Emax at 0.03 µM in [15] turned out to be 40%. Moreover, the Emax at Mu-type opioid receptor [17] was determined as 72%. The Ke in [18] was 0.091 nM.
For `CN1CC[C@]23c4c5ccc(O)c4O[C@H]2c2ncc(-c4ccc(Cl)cc4)cc2C[C@@]3(O)[C@H]1C5`, the figures for the Ki (in assay [7]; at Mu-type opioid receptor [8]; in [9]) were 468 nM, 230 nM and 3.9 nM, respectively.
`CN1CC[C@]23c4c5ccc(O)c4O[C@H]2c2ncc(-c4ccc(Cl)cc4)cc2C[C@@]3(OCCCc2ccccc2)[C@H]1C5`: the result in the assay on CHO [10] and in the assay on CHO [14] was Active. The outcome (in assay [11]; in the assay with Mus musculus [12]) was inactive. Besides, the “%max” value in the assay with Mus musculus [13] turned out to be 92%. The A50 in the assay with Mus musculus [4] is given as 0.23 nmol. Further, the Activity result with Mus musculus [4] is “Dose-dependent effect”. The Emax at 0.03 µM in [15] amounted to 20%. Moreover, the “fold change (FC)” value in assay [19] turned out to be 7. The Emax on Mu-type opioid receptor [17] was 125%; in assay [21], 85%. The EC50 on Mu-type opioid receptor [20] amounted to 2.15 nM; in the assay “cells” it was 0.34 nM. In addition, the figures for the Ratio Ki in the assay filed under Homo sapiens [22] and in the assay listed under Homo sapiens [23] were 1.5 and 0.52, respectively. The Ki in assay [24] was 1.53 nM; on Mu-type opioid receptor [25], 0.54 nM; in [26], 1.04 nM.

For orientation: Ki means the dissociation constant of the complex between target and ligand, obtained from inhibition or displacement. Lower therefore signals a stronger hold on the target. A word on the Emax: it is the greatest response seen or fitted, relative to the assay's reference. As usually defined, the EC50 is the concentration giving half of the maximal effect.
